Data from ChEMBL document CHEMBL1152327, “Cucurbitane-type triterpenoids from the stems of Cucumis melo” (J Nat Prod, 2009).
pIC50: −log10 of the molar value. Active and inactive are the calls of the source. No cut-off for these calls is given here.

Legend:
[1] = system: A549; assay: Cytotoxicity against human A549 cells upto 10 uM after 72 hrs by SRB assay; format: functional, cell-based
Outline: (§1)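 A549/ATCC (human non-small-cell lung) or BEL-7402 (human hepatocellular) cells plated 24 h before treatment, then continuously exposed to a range of concentrations for 72 h. Cells fixed and stained with sulforhodamine B, bound dye solubilized in 10 mM Tris, absorbance read at 565 nm. IC50 derived.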

[2] = biological target: Signal transducer and activator of transcription 3 (Homo sapiens) (UniProt P40763); assay: Inhibition of STAT3 upto 10 uM by Western blotting
Outline: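 Phosphotyrosine Stat3 levels in treated cells, tested up to 10 µM. Cells washed in ice-cold PBS, lysed in SDS sample buffer, equal protein run on SDS-PAGE and transferred to PVDF. Blots blocked in 5% nonfat milk/TBST, then phospho-Stat3 and β-tubulin antibodies at 4 °C overnight, secondary 2 h room temperature, ECL detection. IC50 derived.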

[3] = system: Bel-7402; assay: Cytotoxicity against human Bel7402 cells upto 10 uM after 72 hrs by SRB assay; format: functional, cell-based; outline: as §1
[4] = system: Bel-7402; assay: Cytotoxicity against human Bel7402 cells after 72 hrs by SRB assay; format: functional, cell-based; details: Bel-7402, 72 h; outline: as §1
[5] = system: A549; assay: Cytotoxicity against human A549 cells after 72 hrs by SRB assay; format: functional, cell-based; details: A549, 72 h; outline: as §1

Chain of Signal transducer and activator of transcription 3 (Homo sapiens) (P40763 whole entry): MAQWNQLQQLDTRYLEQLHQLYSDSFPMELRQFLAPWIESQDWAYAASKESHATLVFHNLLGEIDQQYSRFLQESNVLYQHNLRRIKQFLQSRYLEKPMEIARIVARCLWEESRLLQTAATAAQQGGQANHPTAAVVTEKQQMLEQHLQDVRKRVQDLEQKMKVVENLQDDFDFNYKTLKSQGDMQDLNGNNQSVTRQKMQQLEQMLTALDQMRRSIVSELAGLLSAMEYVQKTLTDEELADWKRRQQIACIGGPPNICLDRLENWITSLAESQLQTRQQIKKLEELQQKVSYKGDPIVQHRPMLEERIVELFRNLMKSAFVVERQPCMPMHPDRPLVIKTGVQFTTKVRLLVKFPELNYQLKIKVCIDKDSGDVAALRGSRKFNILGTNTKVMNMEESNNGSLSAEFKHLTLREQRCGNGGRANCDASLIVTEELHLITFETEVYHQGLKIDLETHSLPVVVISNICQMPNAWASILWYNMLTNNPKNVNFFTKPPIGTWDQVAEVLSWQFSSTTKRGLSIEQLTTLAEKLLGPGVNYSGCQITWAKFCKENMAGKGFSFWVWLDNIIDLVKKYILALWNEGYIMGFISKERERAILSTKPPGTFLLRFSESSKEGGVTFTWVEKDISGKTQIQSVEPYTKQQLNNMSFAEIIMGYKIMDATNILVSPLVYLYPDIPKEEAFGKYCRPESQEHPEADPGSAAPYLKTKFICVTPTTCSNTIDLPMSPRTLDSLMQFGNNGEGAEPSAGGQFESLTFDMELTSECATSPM

Structure (SMILES)	Activity [1]	inhibition [2]	Activity [3]	pIC50 [4]	pIC50 [5]
CC(C)(O)CCC(=O)[C@](C)(O)[C@H]1[C@H](O)C[C@@]2(C)[C@@H]3CC=C4[C@@H](C[C@H](O)C(=O)C4(C)C)[C@]3(C)C(=O)C[C@]12C	inactive	inactive	inactive	–	–
CC(=O)OC(C)(C)CCC(=O)[C@](C)(O)[C@H]1[C@H](O)C[C@@]2(C)[C@@H]3[C@@H](O)C=C4[C@@H](C[C@H](O)C(=O)C4(C)C)[C@]3(C)C(=O)C[C@]12C	inactive	inactive	inactive	–	–
CC(=O)OC(C)(C)/C=C/C(=O)[C@](C)(O)[C@H]1[C@H](O)C[C@@]2(C)[C@@H]3CC=C4[C@@H](C[C@H](O[C@@H]5O[C@H](CO)[C@@H](O)[C@H](O)[C@H]5O)C(=O)C4(C)C)[C@]3(C)C(=O)C[C@]12C	inactive	inactive	inactive	–	–
CC(=O)OC(C)(C)/C=C/C(=O)[C@](C)(O)[C@H]1[C@H](O)C[C@@]2(C)[C@@H]3CC=C4[C@@H](C[C@H](O[C@@H]5O[C@H](CO)[C@@H](O)[C@H](O)[C@H]5O)C(=O)C4(C)C)[C@]3(CO)C(=O)C[C@]12C	inactive	inactive	inactive	–	–
CC(=O)[C@H]1[C@H](O)C[C@@]2(C)[C@@H]3CC=C4[C@@H](C[C@H](O)C(=O)C4(C)C)[C@]3(C)C(=O)C[C@]12C	inactive	inactive	inactive	–	–
CC1(C)C(=O)[C@@H](O)C[C@@H]2C1=CC[C@@H]1[C@@]2(C)C(=O)C[C@]2(C)[C@@H]([C@@](C)(O)C(=O)C[C@H](O)C(C)(C)O)[C@H](O)C[C@@]12C	inactive	inactive	inactive	–	–
CC(=O)OC(C)(C)/C=C/C(=O)[C@](C)(O)[C@H]1[C@H](O)C[C@@]2(C)[C@@H]3CC=C4[C@@H](C[C@H](O)C(=O)C4(C)C)[C@]3(CO)C(=O)C[C@]12C [CUCURBITACIN A]	–	inactive	–	6.52	6.40
CC(=O)OC(C)(C)/C=C/C(=O)[C@](C)(O)[C@H]1[C@H](O)C[C@@]2(C)[C@@H]3[C@@H](O)C=C4[C@@H](C[C@H](O)C(=O)C4(C)C)[C@]3(C)C(=O)C[C@]12C [7BETA-HYDROXYCUCURBITACIN B]	–	inactive	–	5.12	5.49
CC(=O)[C@H]1[C@H](O)C[C@@]2(C)[C@@H]3CC=C4[C@@H](C[C@H](O[C@@H]5O[C@H](CO)[C@@H](O)[C@H](O)[C@H]5O)C(=O)C4(C)C)[C@]3(C)C(=O)C[C@]12C	inactive	inactive	inactive	–	–
C/C(=C\[C@@H]1C[C@](C)(O)[C@H]2[C@@H](C[C@@]3(C)[C@@H]4[C@@H](O)C=C5[C@@H](C[C@H](O[C@@H]6O[C@H](CO)[C@@H](O)[C@H](O)[C@H]6O)[C@H](O)C5(C)C)[C@]4(C)C(=O)C[C@]23C)O1)CO	inactive	inactive	inactive	–	–
C/C(=C\C(O)C[C@](C)(O)[C@H]1[C@H](O)C[C@@]2(C)[C@@H]3CC=C4[C@@H](C[C@H](O)C(=O)C4(C)C)[C@]3(C)C(=O)C[C@]12C)CO (some centres not stated)	inactive	inactive	inactive	–	–
CC(C)(O)CCC(=O)[C@](C)(O)[C@H]1[C@H](O)C[C@@]2(C)[C@@H]3CC=C4[C@@H](CC(=O)[C@H](O)C4(C)C)[C@]3(C)C(=O)C[C@]12C	inactive	inactive	inactive	–	–
CC(C)(O)CCC(=O)[C@](C)(O)[C@H]1[C@H](O)C[C@@]2(C)[C@@H]3CC=C4[C@@H](C[C@H](O)C(=O)C4(C)C)[C@]3(CO)C(=O)C[C@]12C	inactive	inactive	inactive	–	–
CC(=O)OC(C)(C)CCC(=O)[C@](C)(O)[C@H]1[C@H](O)C[C@@]2(C)[C@@H]3CC=C4[C@@H](CC(=O)[C@H](O)C4(C)C)[C@]3(C)C(=O)C[C@]12C	inactive	inactive	inactive	–	–
CC(=O)OC(C)(C)/C=C/C(=O)[C@](C)(O)[C@H]1[C@H](O)C[C@@]2(C)[C@@H]3CC=C4[C@H](C[C@H](O)C(=O)C4(C)C)[C@]3(C)C(=O)C[C@]12C [CUCURBITACIN B]	–	–	–	8.10	8.00
CC(C)(O)/C=C/C(=O)[C@](C)(O)[C@H]1[C@H](O)C[C@@]2(C)[C@@H]3CC=C4[C@@H](C[C@H](O)C(=O)C4(C)C)[C@]3(CO)C(=O)C[C@]12C	inactive	inactive	inactive	–	–
C/C(=C\[C@@H]1C[C@](C)(O)[C@H]2[C@@H](C[C@@]3(C)[C@@H]4[C@@H](O)C=C5[C@@H](C[C@H](O)[C@H](O)C5(C)C)[C@]4(C)C(=O)C[C@]23C)O1)CO	inactive	inactive	inactive	–	–
CC(C)(O)/C=C/C(=O)[C@](C)(O)[C@H]1[C@H](O)C[C@@]2(C)[C@@H]3CC=C4[C@@H](C[C@H](O[C@@H]5O[C@H](CO)[C@@H](O)[C@H](O)[C@H]5O)C(=O)C4(C)C)[C@]3(C)C(=O)C[C@]12C	inactive	inactive	inactive	–	–
CC1(C)C(=O)[C@@H](O)C[C@@H]2C1=CC[C@@H]1[C@@]2(C)C(=O)C[C@]2(C)[C@@H]([C@@](C)(O)C(=O)CC(O)C(C)(C)O)[C@H](O)C[C@@]12C (some centres not stated)	inactive	inactive	inactive	–	–
CC(=O)OC(C)(C)CCC(=O)[C@](C)(O)[C@H]1[C@H](O)C[C@@]2(C)[C@@H]3CC=C4[C@@H](C[C@H](O)C(=O)C4(C)C)[C@]3(C)C(=O)C[C@]12C	inactive	inactive	inactive	–	–
CC(C)=CCC[C@@H](C)[C@H]1CC[C@@]2(C)[C@@H]3CC=C4[C@H](CCCC4(C)C)[C@H]3C(=O)C[C@]12C	inactive	inactive	inactive	–	–
